Columns and labels:
[1] = Phase 1 safety monitoring of PX-866 with docetaxel; type: in vivo, human
Outline: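 Open-label dose escalation in cohorts of 6–9 patients at 4, 6 or 8 mg oral daily test compound plus docetaxel 75 mg m−2 IV every 21 days, with dexamethasone premedication. All patients receiving ≥1 dose had vital signs, labs and exams; AEs were graded by NCI CTCAE v4.02. DLTs included related grade ≥3 events, febrile grade 3/4 neutropenia, platelets <25 000 per μl and ANC <500 per μl for >7 days.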

[2] = system: NSCLC; details: ref Roberts et al, 2004, Horstmann et al, 2005, Schuette et al; cited from earlier work
[3] = Docetaxel plasma pharmacokinetics in patients; type: in vivo; details: human
[4] = plasma, intravenous, 75 mg m^-2

For `CC(=O)O[C@@]12CO[C@@H]1C[C@H](O)[C@@]1(C)C(=O)[C@H](O)C3=C(C)[C@@H](OC(=O)[C@H](O)[C@@H](NC(=O)OC(C)(C)C)c4ccccc4)C[C@@](O)([C@@H](OC(=O)c4ccccc4)[C@H]21)C3(C)C` [docetaxel], the “patients requiring docetaxel dose reduction” value ([1]; 18 out of 43) was 42%, the “SAE related to docetaxel: ataxia” value ([1]; PX-866 with docetaxel) was 1 N and the “SAE related to docetaxel: febrile neutropenia” value ([1]; PX-866 with docetaxel) was 1 N. For the same compound, the “SAE related to docetaxel: mental status changes” value ([1]; PX-866 with docetaxel) was 1 N, the “SAE related to docetaxel: nausea” value ([1]; PX-866 with docetaxel) was 2 N and the “SAE related to docetaxel: pneumonia” value ([1]; PX-866 with docetaxel) was 1 N. The “SAE related to docetaxel: vomiting” value ([1]; PX-866 with docetaxel) was 3 N, the “gastrointestinal disorders, docetaxel-related” value ([1]; PX-866 with docetaxel, 43 patients) was 79.1% and the “Grade 3/4 AE related to docetaxel: anaemia” value ([1]; PX-866 with docetaxel, N=43) was 2 N. The “Grade 3/4 AE related to docetaxel: diarrhoea” value ([1]; PX-866 with docetaxel, N=43) was 3 N, the “Grade 3/4 AE related to docetaxel: leucopenia” value ([1]; PX-866 with docetaxel, N=43) was 4 N and the “Grade 3/4 AE related to docetaxel: nausea” value ([1]; PX-866 with docetaxel, N=43) was 2 N. For the same compound, the “Grade 3/4 AE related to docetaxel: vomiting” value ([1]; PX-866 with docetaxel, N=43) was 3 N, the “patients in whom docetaxel was discontinued due to toxicity” value ([1]; after SD or better with combination, continued single-agent PX-866) was “eight” and the “patients requiring docetaxel dose reduction due to neutropenia” value ([1]; of 18 with dose reduction) was “Fourteen”. The “PR rate, second-line docetaxel in NSCLC” value [2] was 13%, the “PR−SD rate, second-line docetaxel in NSCLC” value [2] was 50% and the “exposure in the presence of PX-866” value ([3]; in vivo) was “not affected”. For the same compound, the AUC(0-t) ([3]; plasma, intravenous) was 851 ng·h/mL, the MRT inf ([3]; plasma, intravenous) was 13.9 h and the Tmax ([3]; plasma, intravenous) was 0.19 h. For the same compound, the Vd ([3]; plasma, intravenous) was 2690 L, the clearance ([3]; plasma, intravenous) was 2570 mL/min and the AUC(0-t) [3, 4] was 1200 ng·h/mL. The MRT inf [3, 4] was 15.2 h, the Tmax [3, 4] was 0.19 h and the Vd [3, 4] was 2990 L. The clearance [3, 4] was 2390 mL/min, the AUC(0-inf) ([3]; plasma, intravenous, AUCINF, C2D1 (with PX-866), mean, N=35, plasma) was 1110 ng·h/mL and the Cmax ([3]; plasma, intravenous, Cmax, C2D1 (with PX-866), mean, N=35, plasma) was 539 ng/mL. The half-life ([3]; plasma, intravenous, Half-life, C2D1 (with PX-866), mean, N=35, plasma) was 13.1 h.
